# From ChEMBL document CHEMBL1157934, “Sugar-based peptidomimetics as potential inhibitors of the vascular endothelium growth factor binding to neuropilin-1” (Bioorg Med Chem, 2010)
# Activity calls are given as the source filed them. No cut-off for these calls is given here. Residues, ends and D or L forms follow the SMILES beside them. *: point of attachment. X1 = O=C(c1ccc(-c2c3nc(c(-c4ccccc4)c4ccc([nH]4)c(-c4ccccc4)c4nc(c(-c5ccccc5)c5ccc2[nH]5)C=C4)CC3)cc1)*; Ahx = NCCCCCC(=O)O
# Target: T1, Neuropilin-1 (Homo sapiens, UniProt O14786)
# Assay: Inhibition of VEGF binding to NRP1 expressed in CHO cells
# Assay type: cell-based
# T1 sequence (O14786 whole entry): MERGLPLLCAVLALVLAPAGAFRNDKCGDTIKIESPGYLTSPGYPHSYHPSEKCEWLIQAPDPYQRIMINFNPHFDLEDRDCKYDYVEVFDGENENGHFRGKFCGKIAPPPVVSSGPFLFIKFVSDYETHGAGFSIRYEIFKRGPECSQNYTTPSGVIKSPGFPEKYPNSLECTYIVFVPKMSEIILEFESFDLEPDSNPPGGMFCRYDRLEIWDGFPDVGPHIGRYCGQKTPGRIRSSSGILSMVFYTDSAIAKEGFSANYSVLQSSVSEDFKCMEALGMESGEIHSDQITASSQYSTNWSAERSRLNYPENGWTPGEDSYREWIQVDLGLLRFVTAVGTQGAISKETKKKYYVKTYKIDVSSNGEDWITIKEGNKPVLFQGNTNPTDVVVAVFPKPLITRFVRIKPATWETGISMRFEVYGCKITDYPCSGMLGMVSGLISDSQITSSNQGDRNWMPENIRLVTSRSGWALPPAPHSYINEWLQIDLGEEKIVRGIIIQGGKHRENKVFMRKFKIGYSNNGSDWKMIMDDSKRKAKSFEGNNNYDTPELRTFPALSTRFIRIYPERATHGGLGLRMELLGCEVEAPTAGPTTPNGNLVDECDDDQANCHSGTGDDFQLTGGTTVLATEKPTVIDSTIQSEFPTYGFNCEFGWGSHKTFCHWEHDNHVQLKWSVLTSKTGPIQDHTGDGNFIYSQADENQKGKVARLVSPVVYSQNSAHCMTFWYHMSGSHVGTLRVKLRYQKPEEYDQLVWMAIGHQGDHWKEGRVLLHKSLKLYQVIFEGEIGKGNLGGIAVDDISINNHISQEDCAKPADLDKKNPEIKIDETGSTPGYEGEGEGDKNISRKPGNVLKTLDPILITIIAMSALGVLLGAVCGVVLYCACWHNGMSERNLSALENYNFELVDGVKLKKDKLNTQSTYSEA
row,IC50 [µM],Compound
1,19,H-ATWLPPR-OH

# Target: T1, Neuropilin-1
# Assay: Inhibition of biotinylated VEGF165 binding to recombinant NRP1 at 100 uM after 2 hrs by competitive binding assay
# How it was run: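 NRP-1-coated wells were blocked with PBS/0.5% BSA for 1 h at 37 °C. Biotinylated VEGF165 was added with competitor at 100 µM for 2 h at room temperature, then washed. Detection used streptavidin-HRP, 20 min at room temperature, stop solution and OD at 450 nm. Results are absorbance relative to blocking-buffer-only wells, three wells per condition.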
row,inhibition,Compound
1,Active,CC1(C)O[C@@H]2[C@H](O1)[C@H](CN1CCN(C(=N)N)C1=O)O[C@@H]2CC(=O)NCCc1c[nH]c2ccccc12
2,Active,CC1(C)O[C@@H]2[C@H](O1)[C@H](CNCCN)O[C@@H]2CC(=O)NCCc1c[nH]c2ccccc12
3,Active,H-ATWLPPR-OH
4,Active,CC1(C)O[C@@H]2[C@H](O1)[C@H](CNCCNC(=O)OCc1ccccc1)O[C@@H]2CC(=O)NCCc1c[nH]c2ccccc12
5,Active,C[C@@H](O)CNC(=O)C[C@H]1O[C@@H](CN(CCNC(=N)N)C(=N)N)[C@H]2OC(C)(C)O[C@H]21
6,Active,CC(=O)O[C@H](C)CNC(=O)C[C@H]1O[C@@H](CNCc2nc3ccccc3[nH]2)[C@H]2OC(C)(C)O[C@H]21
7,65%,CC1(C)O[C@@H]2[C@H](O1)[C@H](CN(CCNC(=N)N)C(=N)N)O[C@@H]2CC(=O)NCCc1c[nH]c2ccccc12
8,Active,CC1(C)O[C@@H]2[C@H](O1)[C@H](CNCCNc1ccccn1)O[C@@H]2CC(=O)NCCc1c[nH]c2ccccc12
9,Active,CC(=O)O[C@H](C)CNC(=O)C[C@H]1O[C@@H](CNCc2ccncc2)[C@H]2OC(C)(C)O[C@H]21
10,Active,CC1(C)O[C@@H]2[C@H](O1)[C@H](CN[C@@H](CCCNC(=N)N)C(=O)O)O[C@@H]2CC(=O)NCCc1c[nH]c2ccccc12
11,Active,CC(=O)O[C@H](C)CNC(=O)C[C@H]1O[C@@H](CNCCN/C(=N\C(=O)OC(C)(C)C)NC(=O)OC(C)(C)C)[C@H]2OC(C)(C)O[C@H]21
12,Active,CC(=O)O[C@H](C)CNC(=O)C[C@H]1O[C@@H](CNCCNC(=O)OCc2ccccc2)[C@H]2OC(C)(C)O[C@H]21
13,Active,CC1(C)O[C@@H]2[C@H](O1)[C@H](CN(CCN/C(=N/C(=O)OCc1ccccc1)NC(=O)OCc1ccccc1)/C(=N/C(=O)OCc1ccccc1)NC(=O)OCc1ccccc1)O[C@@H]2CC(=O)NCCc1c[nH]c2ccccc12
14,Active,C[C@@H](O)CNC(=O)C[C@H]1O[C@@H](CNCc2nc3ccccc3[nH]2)[C@H]2OC(C)(C)O[C@H]21
15,Active,C[C@@H](O)CNC(=O)C[C@H]1O[C@@H](CN[C@@H](CCCNC(=N)N)C(=O)O)[C@H]2OC(C)(C)O[C@H]21
16,Active,CC(=O)O[C@H](C)CNC(=O)C[C@H]1O[C@@H](CNCCN)[C@H]2OC(C)(C)O[C@H]21
17,Active,C[C@@H](O)CNC(=O)C[C@H]1O[C@@H](CNCc2ccncc2)[C@H]2OC(C)(C)O[C@H]21
18,Active,CC1(C)O[C@@H]2[C@H](O1)[C@H](CNCCNC(=N)N)O[C@@H]2CC(=O)NCCc1c[nH]c2ccccc12

row,inhibition,Compound
1,Active,CC(C)(C)OC(=O)/N=C(\NCCNC[C@@H]1O[C@H](CC(=O)NCCc2c[nH]c3ccccc23)[C@@H]2OC(C)(C)O[C@@H]21)NC(=O)OC(C)(C)C
2,Active,CC1(C)O[C@@H]2[C@H](O1)[C@H](CNCc1ccncc1)O[C@@H]2CC(=O)NCCc1c[nH]c2ccccc12
3,Active,CC1(C)O[C@@H]2[C@H](O1)[C@H](CNCc1nc3ccccc3[nH]1)O[C@@H]2CC(=O)NCCc1c[nH]c2ccccc12
4,Active,COC(=O)[C@H](CCCNC(=N)N)NC[C@@H]1O[C@H](CC(=O)NCCc2c[nH]c3ccccc23)[C@@H]2OC(C)(C)O[C@@H]21
5,Active,COC(=O)[C@H](CCCNC(=N)N)NC[C@@H]1O[C@H](CC(=O)NC[C@@H](C)OC(C)=O)[C@@H]2OC(C)(C)O[C@@H]21
6,Active,C[C@@H](O)CNC(=O)C[C@H]1O[C@@H](CNCc2ccccc2)[C@H]2OC(C)(C)O[C@H]21
7,Active,C[C@@H](O)CNC(=O)C[C@H]1O[C@@H](CNCCc2nc3ccccc3[nH]2)[C@H]2OC(C)(C)O[C@H]21
8,Active,CC1(C)O[C@@H]2[C@H](O1)[C@H](CNCc1ccccc1)O[C@@H]2CC(=O)NCCc1c[nH]c2ccccc12
9,Active,CC1(C)O[C@@H]2[C@H](O1)[C@H](CNCCNc1ncccn1)O[C@@H]2CC(=O)NCCc1c[nH]c2ccccc12
10,Active,C[C@@H](O)CNC(=O)C[C@H]1O[C@@H](CNCCNc2ccccn2)[C@H]2OC(C)(C)O[C@H]21
11,Active,CC(=O)O[C@H](C)CNC(=O)C[C@H]1O[C@@H](CNCCc2nc3ccccc3[nH]2)[C@H]2OC(C)(C)O[C@H]21
12,Active,CC1(C)O[C@@H]2[C@H](O1)[C@H](CNCCc1nc3ccccc3[nH]1)O[C@@H]2CC(=O)NCCc1c[nH]c2ccccc12
13,Active,CC(=O)O[C@H](C)CNC(=O)C[C@H]1O[C@@H](CN(CCN/C(=N/C(=O)OCc2ccccc2)NC(=O)OCc2ccccc2)/C(=N/C(=O)OCc2ccccc2)NC(=O)OCc2ccccc2)[C@H]2OC(C)(C)O[C@H]21
14,Active,CC(C)(C)OC(=O)/N=C(/NC(=O)OC(C)(C)C)N1CCN(C[C@@H]2O[C@H](CC(=O)NCCc3c[nH]c4ccccc34)[C@@H]3OC(C)(C)O[C@@H]32)C1=O
15,Active,CC(C)C[C@H](NC(=O)[C@H](Cc1c[nH]c2ccccc12)NC(=O)[C@@H](NC(=O)[C@H](C)NC(=O)CCCCCNC(=O)c1ccc(-c2c3nc(c(-c4ccccc4)c4ccc([nH]4)c(-c4ccccc4)c4nc(c(-c5ccccc5)c5ccc2[nH]5)C=C4)CC3)cc1)[C@@H](C)O)C(=O)N1CCC[C@H]1C(=O)N1CCC[C@H]1C(=O)N[C@@H](CCCNC(=N)N)C(=O)O ({X1-Ahx}-ATWLPPR-OH)
16,Active,CC(=O)O[C@H](C)CNC(=O)C[C@H]1O[C@@H](CNCCNc2ccccn2)[C@H]2OC(C)(C)O[C@H]21
17,Active,CC(=O)O[C@H](C)CNC(=O)C[C@H]1O[C@@H](CNCCNC(=N)N)[C@H]2OC(C)(C)O[C@H]21

# Target: T1, Neuropilin-1
# Assay: Displacement of biotinylated VEGF165 from recombinant NRP1 after 2 hrs by competitive binding assay
# How it was run: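 Plates coated overnight at room temperature with recombinant chimeric NRP-1 in PBS, then blocked with PBS/0.5% BSA for 1 h at 37 °C. Biotinylated VEGF165 (5 ng/mL; 110 pM), with heparin present, competed with increasing competitor concentrations for 2 h at room temperature. Bound label was detected with streptavidin-HRP, 20 min at room temperature, then stopped and read at 450 nm. IC50 was derived by the median effect method.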
row,IC50 [µM],Compound
1,92,CC1(C)O[C@@H]2[C@H](O1)[C@H](CN(CCNC(=N)N)C(=N)N)O[C@@H]2CC(=O)NCCc1c[nH]c2ccccc12
2,171,CC(C)C[C@H](NC(=O)[C@H](Cc1c[nH]c2ccccc12)NC(=O)[C@@H](NC(=O)[C@H](C)NC(=O)CCCCCNC(=O)c1ccc(-c2c3nc(c(-c4ccccc4)c4ccc([nH]4)c(-c4ccccc4)c4nc(c(-c5ccccc5)c5ccc2[nH]5)C=C4)CC3)cc1)[C@@H](C)O)C(=O)N1CCC[C@H]1C(=O)N1CCC[C@H]1C(=O)N[C@@H](CCCNC(=N)N)C(=O)O ({X1-Ahx}-ATWLPPR-OH)
